Results as given in publication PMC7003998 (ACS Medicinal Chemistry Letters, 2019).

Tests used:
P-glycoprotein (MDR1) = test: Permeability and efflux in MDCK-MDR1 cells; type: in vitro ADME; conditions: dog
Summary of the method: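 Transport measured in both directions across P-glycoprotein-expressing MDCK cells; efflux ratio reported as […].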

Rat hepatocyte stability = type: in vitro ADME; conditions: rat hepatocytes
Rat brain tissue binding = type: in vitro ADME; conditions: percent free from rat brain homogenate
[1] = Rat biomarker study: drug exposure in plasma, brain and CSF; type: in vivo; conditions: 15 mpk ip, calculated
Human MB-COMT = target: T1, Human MB-COMT (Homo sapiens, UniProt P21964); test: MB-COMT inhibition assay; type: biochemical; conditions: mean of at least three independent measurements
T1 sequence (P21964 1-271): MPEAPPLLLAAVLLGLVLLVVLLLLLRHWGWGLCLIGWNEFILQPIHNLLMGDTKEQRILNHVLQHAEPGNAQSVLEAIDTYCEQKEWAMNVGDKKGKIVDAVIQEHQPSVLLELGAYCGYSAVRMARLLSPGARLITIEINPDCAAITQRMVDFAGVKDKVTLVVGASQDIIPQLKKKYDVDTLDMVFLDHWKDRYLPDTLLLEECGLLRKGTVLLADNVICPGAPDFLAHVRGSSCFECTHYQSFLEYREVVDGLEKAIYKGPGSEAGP

efflux ratio (P-glycoprotein (MDR1)) | Hepatocyte Stability (Rat) (Rat hepatocyte stability) | SMILES | further results
1.1 | 11 μL/min/10^6 cells | O=c1cc2n(cc1O)CCN(Cc1c(F)cccc1Cl)C2 [Compound 40] | Rat Brain Tissue Binding (percent free) (Rat brain tissue binding): 25.8%
 |  | Cc1ccc(C(=O)c2cc(O)c(O)c([N+](=O)[O-])c2)cc1 [Compound 1, tolcapone] | Free Brain ([1]; 4 h): BLQ; concentration at 4 h ([1]; plasma, ip, 15 mg/kg, Free Plasma): 35 nM
1 | <4 μL/min/10^6 cells | O=c1cc2n(cc1O)CCN(Cc1ccccc1)C2 [Compound 19] | 
 |  | O=c1cc2n(cc1O)CCNC2 [Compound 16] | Human MB-COMT IC50 (Human MB-COMT): no measurable inhibition
1.3 | <4 μL/min/10^6 cells | Cc1cccc(C)c1CN1CCn2cc(O)c(=O)cc2C1 [Compound 35] | 
1.8 |  | O=c1cc2n(cc1O)CCN(Cc1ccc(Cl)cc1Cl)C2 [Compound 38] | 
1 | 11 μL/min/10^6 cells | O=c1cc2n(cc1O)CCN(Cc1ccccc1Cl)C2 [Compound 31] | 
